A selection: hits, their analogues and other compounds. The true share with any hit is near 2.1%.
b-catenin transl: modulators of beta-catenin nuclear translocation; nuclear translocation activity, % at 5 µM; AID 1665; HeLa beta-catenin nuclear translocation, immunofluorescence imaging; 190,000 tested, 0.3% active;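 active = nuclear translocation activity above 50% at 5 µM, with a well cell count of 50 or more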;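 note: per-cell ratio of nuclear to cytoplasmic median beta-catenin stain intensity; plate controls were DMSO negative control for no effect and GSK-3 inhibitor IX positive control for full effect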
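Technique: fluorescence imaging of beta-catenin antibody stain plus DAPI / Material: human HeLa cell line / Incubation: compound treatment 24 h, 37°C, 5% CO2 / Read-out basis: % activation of per-cell nuclear versus cytoplasmic median beta-catenin signal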
Ba/F3 V617F tox: loss of viability in JAK2V617F-driven Ba/F3 cells; 220,000 tested, 1.1% active; inhibition, % at 5.6 µM; Ba/F3 EpoR-JAK2V617F viability, ATP luminescence;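 active = inhibition above the campaign mean plus 3 SD over all tested compounds, cut at about 24% in these data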;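 note: cytokine-independent growth of Ba/F3 cells driven by EpoR plus mutant JAK2; 0% = DMSO-treated cells and 100% = JAK inhibitor I control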
IEC-6 tox: kills IEC-6 intestinal cells in KLF5 counter-screen; inhibition, % at 5 µM; IEC-6 cytotoxicity, luminescence viability; 290,000 tested, 0.78% active; in the data active = inhibition above about 22%;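 note: 0% = plate median of test compound wells and 100% = cytotoxic reference compound wells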
MT stabilize HCS: microtubule stabilization, imaging screen | HeLa tubulin immunostaining HCS, 24 h; share of cells brighter than vehicle mean+2SD | 200,000 tested, 0.83% active | % tubulin-high responders, % at 10 µM;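 active = plate Z-score above 3 for both tubulin-high and condensed-nucleus cell shares, with cell loss under 80%, at 10 µM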;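 note: anti alpha tubulin signal scored within the nucleus-defined area of each cell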
BaF3 tox: reduces parental Ba/F3 cell viability, JAK2V617F counter-screen; 220,000 tested, 1.1% active; inhibition, % at 5.6 µM; CellTiter-Glo ATP luminescence;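 active = inhibition above a per-campaign cutoff, the mean inhibition of all tested compounds plus 3 SD, cut at about 27% in these data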;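 note: 0% = DMSO wells and 100% = JAK Inhibitor I control wells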
KLF5 inhibitor: kruppel-like factor 5 inhibition. DLD-1 KLF5 promoter-luciferase reporter, luminescence. inhibition, % at 5 µM. 290,000 tested, 0.23% active. AID 1700;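 active = inhibition above a per-plate limit of that plate's mean compound inhibition plus 3 SD, cut at about 60% in these data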;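 note: 0% = DMSO wells and 100% = LY294002 at 200 µM; higher means less KLF5 promoter-driven luciferase light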
BaF3 parental 2: counter-screen for JAK2V617F inhibitors: parental Ba/F3 viability inhibitors. shares compounds with Ba/F3 V617F tox. CellTiter-Glo luminescence; cells kept alive by added IL-3. inhibition, % at 5.6 µM. 580 tested, 31% active. AID 1520;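 active = cell growth inhibition above the hit limit set in the earlier mutant JAK2 cell screen, cut at about 27% in these data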;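 note: plate controls were DMSO-treated cells for no effect and JAK Inhibitor I control wells for full effect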
JAK2V617F confrm: confirmation: loss of viability in JAK2V617F-dependent Ba/F3 cells | shares compounds with Ba/F3 V617F tox | inhibition, % at 5.6 µM | Ba/F3 EpoR-JAK2V617F viability, CellTiter-Glo luminescence | 580 tested, 66% active;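 active = mean inhibition above the hit cutoff derived in the earlier primary screen, cut at about 25% in these data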;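 note: 0% = DMSO-treated cells and 100% = JAK inhibitor I control wells; higher means lower luminescence from reduced cell ATP and viability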
* hit, by the source's call; nt = not tested or not shown.

SMILES | b-catenin transl | Ba/F3 V617F tox | IEC-6 tox | MT stabilize HCS | BaF3 tox | KLF5 inhibitor | others
CCc1cc2c(SCC(=O)C(C#N)=C3N(C)c4ccccc4N3C)ncnc2s1 | 1.3 | -1.0 | 1.9 | 2.0 | 2.7 | -2.2
O=C(/C=C/c1ccc(N2CCCCC2)c([N+](=O)[O-])c1)c1ccc(O)cc1 | 0.4 | -0.3 | 1.1 | 7.3 | 3.9 | -173.8
CCOc1ccc(-c2nnn(CC(=O)c3cc(OC)ccc3OC)n2)cc1 | 0.9 | 0.3 | 2.3 | 50.2* | 0.0 | -11.4
Cc1cc(C)nc(N(C#N)CCOc2ccccc2)n1 | 1.1 | 54.1* | -1.4 | 2.1 | 17.9 | -11.2 | BaF3 parental 2=9.5;JAK2V617F confrm=17.6
Cc1c(C(=O)N2c3ccccc3Sc3ccccc32)cccc1[N+](=O)[O-] | -0.6 | 5.0 | 1.1 | 3.3 | 9.3 | -13.1
O=C(OCc1c(Cl)cccc1Cl)c1ccncc1 | 0.5 | 0.2 | -2.2 | 3.1 | 0.3 | 14.7
CNC1=CC(=O)CC(c2ccccc2)C1 (configuration not stated) | -0.4 | -2.4 | -4.0 | 3.9 | 4.0 | 12.2
COc1cc2c(cc1OC)-c1cc(N3CCCc4ccccc43)nc(=O)n1CC2 | -2.8 | 30.5* | -1.9 | 4.4 | 14.9 | -13.7 | BaF3 parental 2=14.6;JAK2V617F confrm=61.1*
COc1ccc(Nc2ccc3c(c2)=NC2(CCCCC2)[N+]=3[O-])cc1 | 5.4 | 44.2* | 9.4 | 24.2 | 2.2 | -28.2 | BaF3 parental 2=18.8;JAK2V617F confrm=99.7*
CC(Oc1ccccc1)C(=O)N=C1SC2CS(=O)(=O)CC2N1CCc1ccccc1 (configuration not stated) | nt | nt | -5.7 | nt | nt | -20.3
O=C(OCC(=O)N1CCN(c2ccccc2)CC1)c1ccc(O)cc1O | nt | nt | -0.3 | nt | nt | -13.6
Cc1cccc(NC(=O)NC(=O)c2ccccc2)n1 | 0.7 | -0.1 | -4.3 | 2.9 | 7.2 | -48.0
COc1ccc(OC)c(NC(=O)CN(Cc2ccc(F)cc2)C2CCCCC2)c1 | nt | nt | 5.9 | nt | nt | -2.1
Cc1ccc(Cl)cc1N1CCN(CC(=O)NC2CCCc3ccccc32)CC1 (configuration not stated) | 5.4 | 58.5* | 3.6 | 4.1 | 3.6 | 1.2 | BaF3 parental 2=-1.1;JAK2V617F confrm=6.1
CCOc1ccc(C2C(C(=O)c3ccco3)=C(O)C(=O)N2CCCn2ccnc2)cc1OC (configuration not stated) | nt | nt | -3.7 | nt | nt | -29.4
O=C(Oc1cccc2c(O)cccc12)c1ccccc1 | -2.6 | 23.9* | -10.5 | 3.5 | 12.4 | 11.8 | BaF3 parental 2=12.2;JAK2V617F confrm=67.4*
CCOC(=O)c1sc(NS(=O)(=O)c2ccccc2)nc1C | nt | 1.2 | -0.4 | 2.2 | 1.2 | -19.4
Cc1ccc(C2=NOC3(CC(=O)N(c4ccc(C)cc4)C3=O)C2)cc1 (configuration not stated) | 1.8 | 0.8 | -0.9 | nt | -0.8 | -13.9
CCCOC1CCCN(C(=O)c2cc(COc3ccc(-n4cncn4)cc3)on2)C1 (configuration not stated) | nt | nt | 4.4 | nt | nt | -34.6
CC(=O)O[C@H]1C[C@@]2(O)[C@@H](OC(=O)c3ccccc3)C3[C@@](C)([C@@H](O)C[C@H]4OC[C@@]34OC(C)=O)[C@@H](O)[C@H](OC(C)=O)C(=C1C)C2(C)C (some centres not stated) | nt | nt | -2.2 | nt | nt | -13.1
Cc1ccccc1CS(=O)(=O)c1nnc([C@H](Cc2ccccc2)NC(=O)OC(C)(C)C)o1 | nt | 37.3* | 4.4 | 1.1 | 1.8 | 6.7 | BaF3 parental 2=1.7;JAK2V617F confrm=95.0*
Cc1cccc(C2c3[nH]c4ccccc4c3CCN2Cc2ccc(C)s2)n1 (configuration not stated) | 1.4 | 26.7* | -1.2 | 1.4 | -0.7 | 23.6 | BaF3 parental 2=-1.1;JAK2V617F confrm=9.1
COc1ccccc1NC(=O)C1C2CCCCC21 (configuration not stated) | -6.8 | 93.9* | -3.4 | 2.3 | 1.6 | -35.4 | BaF3 parental 2=-7.9;JAK2V617F confrm=-7.6
[O-][N+]1=c2ccc(Nc3ccccc3)cc2=NC12CCCCC2 | 11.5 | 42.0* | 10.2 | 29.1* | 8.4 | -1.2 | BaF3 parental 2=4.9;JAK2V617F confrm=98.0*
CC(C)(C)OC(=O)N[C@@H](Cc1ccccc1)c1nnc(S(=O)(=O)Cc2cccc(F)c2)o1 | -0.9 | 44.0* | -7.4 | 5.0 | 7.9 | -34.5 | BaF3 parental 2=5.7;JAK2V617F confrm=72.4*
SMILES | b-catenin transl | Ba/F3 V617F tox | IEC-6 tox | MT stabilize HCS | BaF3 tox | KLF5 inhibitor | others
Cc1cccc(N(Cc2ccccc2)C(=O)CCl)c1 | 0.4 | 56.9* | -2.8 | 4.2 | 3.6 | 5.8 | BaF3 parental 2=2.5;JAK2V617F confrm=97.9*
Cc1cc(C)nc(/N=C(\N)Nc2ccc(OCc3ccccc3)cc2)n1 | 0.1 | 34.1* | 8.3 | 4.8 | 11.3 | -87.2 | BaF3 parental 2=4.6;JAK2V617F confrm=38.9*
CCOc1ccc(NC(=S)NNC(=O)CC(C)O)cc1 (configuration not stated) | 0.2 | 26.4* | 0.3 | 2.7 | 1.2 | -32.7 | BaF3 parental 2=-2.0;JAK2V617F confrm=-5.0
O=C(CSc1ccc2ccccc2c1)NCCc1ccc(O)c(O)c1 | -1.0 | 51.6* | 1.5 | 7.4 | 7.7 | -12.8 | BaF3 parental 2=51.2*;JAK2V617F confrm=92.7*
CC(=O)Nc1ccc(S(=O)(=O)n2cnc3cc(C)c(C)cc32)cc1 | 0.7 | 4.8 | 1.4 | 2.6 | 29.1* | -15.8
C=CCOc1nc2c(c(=O)n(C)c(=O)n2C)n1Cc1ccc(Cl)cc1 | -1.8 | 23.9* | 2.1 | 1.8 | 13.7 | -3.5 | BaF3 parental 2=61.5*;JAK2V617F confrm=53.0*
CCN(CC)S(=O)(=O)c1cccc(-n2c(O)c(C=Nc3ccccc3C(=O)O)c3ccccc3c2=O)c1 | -1.1 | 26.2* | 16.9 | nt | 9.8 | -20.6 | BaF3 parental 2=9.3;JAK2V617F confrm=54.7*
CCOc1ccc(CCNC(=O)Cn2ccc3ccccc3c2=O)cc1OCC | -0.9 | 100.7* | 4.0 | 4.2 | 0.7 | -3.0 | BaF3 parental 2=-1.5;JAK2V617F confrm=4.8
Cc1ccc(C(=O)N/C(=C\c2ccc(-c3ccc(Cl)cc3)o2)C(=O)NCCCN(C)C)cc1 | -1.7 | 15.8 | 44.1* | 79.2 | 103.8* | -22.8
Cc1cc(Nc2nc(Cl)c(Cl)cc2Cl)n(-c2ccccc2)n1 | 3.1 | -6.1 | 4.9 | 17.1* | 4.0 | 20.1
COc1ccc(CNC(=O)[C@@H](NC(=O)C2CCN(S(=O)(=O)c3ccccc3)CC2)C(C)C)cc1 | nt | nt | -5.2 | nt | nt | -9.8
CCc1ccc(C(=O)Cn2ccsc2=N)cc1 | nt | nt | 6.0 | nt | nt | -123.8
CC(=O)Nc1ccc(NC(=O)C(=O)c2cn(CC(=O)N3CCCC3)c3ccccc23)cc1 | nt | nt | -0.1 | nt | nt | -23.1
COc1ccc2nc(C)cc(Sc3nc4ccccc4s3)c2c1 | -1.1 | 31.9* | 17.9 | nt | 5.2 | -21.6 | BaF3 parental 2=17.3;JAK2V617F confrm=55.1*
CCc1ccc(NC(=O)C[n+]2cc(-c3ccc(C)cc3)n3c2CCC3)cc1 | -0.1 | 18.7 | -2.0 | nt | 18.2 | 6.9
CN(C)C(=O)c1cnc(-c2ccccc2)nc1-c1ccccc1 | nt | nt | -5.0 | nt | nt | -35.7
Cc1ccc(C(=O)N[C@H](C(=O)OCC(=O)NC2CCS(=O)(=O)C2)C(C)C)cc1 (some centres not stated) | 0.8 | -3.1 | 0.3 | 1.7 | -0.4 | -8.3
COc1ccc(C(=O)OCC(=O)NCc2ccccc2)c(OC)c1OC | -0.1 | 102.5* | -4.0 | 4.6 | 4.6 | -28.4 | BaF3 parental 2=-5.3;JAK2V617F confrm=-3.5
CCC(C)[C@@H](NC(=O)OC(C)(C)C)c1nnc(S(=O)(=O)Cc2cccc(C)c2)o1 (some centres not stated) | -3.9 | 25.9* | 6.7 | 5.0 | 13.7 | -1.6 | BaF3 parental 2=11.5;JAK2V617F confrm=65.8*
Cc1ccc2[nH]c(=O)c(CN(CC3CCCO3)C(=S)Nc3ccccc3)cc2c1 (configuration not stated) | 0.0 | 0.6 | -6.5 | 12.0* | 6.0 | -32.7
O=c1cc(N2CCN(c3ccccc3Cl)CC2)[nH]c(=O)n1Cc1ccc(F)cc1 | 1.4 | 10.5 | 20.1 | nt | 8.0 | 20.8
O=C(/C=C/c1ccccc1)c1ccc2c(c1)OCCCCO2 | 0.5 | 0.3 | 1.3 | 2.1 | -0.2 | -79.8

Screens: PubChem, several laboratories
